Assay [1] concerns the target T1, Motilin receptor (Homo sapiens, UniProt O43193). As to the kind of experiment: Displacement of [125I]motilin from human MOTR. In outline: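 Competition binding on isolated membranes expressing human motilin receptor, with radioiodinated porcine motilin ([125I]-motilin) as tracer. 11-point concentration curves gave Ki, with a top test concentration of 10 µM. Compounds came from 10 mM DMSO stocks stored at -60 °C.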
(Loss of bound radioactivity is the signal in a displacement assay; it reports binding, not function.)

In assay [2] the target is T1, Motilin receptor. As to the kind of experiment: Activity at human MOTR expressed in CHO cells assessed as inhibition of motilin-induced calcium release upto 10 uM. Format: functional, cell-based. To be noted: filed as antagonist. In outline:
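Aequorin luminescence assay on whole CHO cells expressing cloned human motilin receptor, measuring inhibition of motilin-induced Ca2+ release. Agonist activity was also checked at concentrations up to 10 µM. Compounds were TFA salts held as 10 mM DMSO stocks at -60 °C.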

The target in assay [3] is T1, Motilin receptor. As to the kind of experiment: Activity at human MOTR expressed in CHO cells assessed as inhibition of motilin-induced calcium release. Format: functional, cell-based. In outline:
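Whole CHO cells expressing cloned human motilin receptor; intracellular Ca2+ release evoked by motilin read out by aequorin luminescence. Compounds were tested in antagonist mode and also checked for agonist activity at concentrations up to 10 µM. Compound stocks were 10 mM in DMSO, stored at -60 °C.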

The species named for the next assay is Oryctolagus cuniculus. As to the kind of experiment: Antagonist activity against rabbit duodenum. To be noted: read-out: pA2 (converted).

Each structure is given as a SMILES string.

T1 sequence (O43193 whole entry): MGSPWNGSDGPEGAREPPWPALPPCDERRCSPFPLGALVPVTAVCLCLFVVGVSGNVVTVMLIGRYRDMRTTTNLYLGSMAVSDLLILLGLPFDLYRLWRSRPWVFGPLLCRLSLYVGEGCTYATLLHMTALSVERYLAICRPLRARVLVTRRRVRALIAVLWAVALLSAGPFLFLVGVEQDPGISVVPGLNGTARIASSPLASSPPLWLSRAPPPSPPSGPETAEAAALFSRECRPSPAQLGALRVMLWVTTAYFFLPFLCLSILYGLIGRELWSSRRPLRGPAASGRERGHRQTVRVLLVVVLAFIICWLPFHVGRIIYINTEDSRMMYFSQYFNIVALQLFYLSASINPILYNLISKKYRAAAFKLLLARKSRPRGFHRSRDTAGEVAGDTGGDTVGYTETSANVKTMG

`CCC[C@@H]1NC(=O)[C@@H](C(C)C)NC(=O)[C@@H](Cc2ccc(OC)cc2)NCCOc2ccccc2CCCNC1=O` returned an inhibition constant (Ki) at Motilin receptor [1] of 0.008 µM. Moreover, at Motilin receptor [2], the Activity entry was “Antagonist”. Also, the half-maximal inhibitory concentration (IC50) at Motilin receptor [3] was 0.023 µM. Further, the Kb in the assay filed under Oryctolagus cuniculus was 0.1 µM.

`CCC[C@@H]1NC(=O)[C@@H](C(C)C)NC(=O)[C@@H](Cc2ccc(O)cc2)NCCOc2ccccc2/C=C/CNC1=O` gave an inhibitory constant (Ki) at Motilin receptor [1] of 0.137 µM. For the same compound, at Motilin receptor [2], the Activity entry was “Antagonist”. Further, the IC50 at Motilin receptor [3] is 0.074 µM.

`CC(C)C[C@H]1C(=O)NCCCc2ccccc2OCCN[C@H](Cc2ccc(O)cc2)C(=O)N[C@H](C(C)C)C(=O)N1C` came in with an inhibitory constant (Ki) at Motilin receptor [1] of 0.222 µM. Also, at Motilin receptor [2], the Activity result is “Antagonist”.

`CCC[C@@H]1NC(=O)[C@@H](C(C)C)NC(=O)[C@H](Cc2ccc(O)cc2)NCCOc2ccccc2/C=C/CNC1=O`: the Ki at Motilin receptor [1] is greater than 10 µM. The Activity entry on Motilin receptor [2] was “Antagonist”.

As for `CCC[C@@H]1NC(=O)[C@@H](C(C)C)NC(=O)[C@@H](Cc2ccc(O)cc2)NCCc2ccccc2/C=C\CCNC1=O`, at Motilin receptor [1], the inhibition constant Ki is greater than 10 µM. The Activity result at Motilin receptor [2] is “Antagonist”.

As for `CCC[C@@H]1NC(=O)[C@@H](CCC(=O)O)NC(=O)[C@@H](Cc2ccc(O)cc2)NCCOc2ccccc2/C=C/CNC1=O`, on Motilin receptor [1], the inhibition constant Ki was 4.9 µM. Moreover, on Motilin receptor [2], the Activity result is “Antagonist”.

Usually Ki stands for a dissociation constant, usually derived from enzyme kinetics or from competition with a known ligand. Lower therefore signals a stronger hold on the target. The IC50 is the concentration at which inhibition is half-maximal.

The values above are taken from ChEMBL document CHEMBL1137350, “Discovery of a new class of macrocyclic antagonists to the human motilin receptor” (J Med Chem, 2006).
